For twelve compounds, Kd and Activity results are on record in ChEMBL document CHEMBL4017522, “Stilbene Boronic Acids Form a Covalent Bond with Human Transthyretin and Inhibit Its Aggregation” (J Med Chem, 2017).

Assay [1] has as its target T1, Transthyretin (Homo sapiens, UniProt P02766). In words: Competitive binding affinity to human wild type TTR expressed in Escherichia coli BL-21 assessed as equilibrium dissociation constant of second site in presence of ANS by spectrofluorometer.
Assay [2] deals with T1, Transthyretin. Put plainly: Inhibition of human wild type TTR expressed in Escherichia coli BL-21 assessed as fibril formation at 7.2 uM incubated for 30 mins measured after 96 hrs by light scattering method relative to control. Set-up: scale not given: the % may be the effect or the level left. The method, boiled down: (§1)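 Ligand (7.2 or 14.4 μM) preincubated 30 min with TTR tetramers (7.2 μM, wild-type or V30M), then diluted twofold into 50 mM sodium acetate, pH 4.4, 100 mM KCl. Turbidity read as A400 at 0 and 96 h, four replicates; percent fibril formation = ligand-well A400 gain over DMF vehicle-well gain ×100, standard deviations propagated.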

Assay [3] has as its target T1, Transthyretin. In words: Inhibition human wild type TTR expressed in Escherichia coli BL-21 assessed as fibril formation at 14.4 uM incubated for 30 mins after 96 hrs by light scattering method relative to control. Set-up: scale not given: the % may be the effect or the level left. The essentials:
as §1

Assay [4] deals with Transthyretin (Homo sapiens), P02766 [V50M]. Put plainly: Inhibition of human TTR V30M mutant expressed in Escherichia coli BL-21 assessed as fibril formation at 7.2 uM incubated for 30 mins measured after 96 hrs by light scattering method relative to control. Set-up: scale not given: the % may be the effect or the level left.
For assay [5], the target named is T1, Transthyretin. Put plainly: Reversible binding affinity to human wild type TTR expressed in Escherichia coli BL-21 at 360 uM by mass spectrometry.
Assay [6] deals with Transthyretin (Homo sapiens), P02766 [V50M]. Put plainly: Inhibition of human TTR V30M mutant expressed in Escherichia coli BL-21 assessed as fibril formation at 14.4 uM incubated for 30 mins measured after 96 hrs by light scattering method relative to control. Further details: scale not given: the % may be the effect or the level left.

The source made the active and inactive calls. The rule behind the calls is not given here.

The term Kd denotes a measure of binding affinity in units of concentration. As to `OB(O)c1ccc(/C=C/c2ccc(B(O)O)cc2Cl)c(Cl)c1`, the Kd on Transthyretin [1] was found to be 470 nM. The Activity came out at 20% on Transthyretin [2], 3% on Transthyretin [3], 32% in assay [4] and 8% in assay [6]. In addition, on Transthyretin [5], the outcome was Active.

Regarding `O=C(O)c1cccc(/C=C/c2ccc(B(O)O)cc2Cl)c1`, the dissociation constant Kd at Transthyretin [1] was found to be 450 nM. Further, the Activity at Transthyretin [2] was found to be 16%; on Transthyretin [3], 4%; in assay [4] it was 32%; in assay [6] it was 10%.

In the case of `OB(O)c1ccc(/C=C/c2cc(O)cc(O)c2)c(Cl)c1`, on Transthyretin [1], the Kd worked out at 440 nM. Further, the Activity on Transthyretin [2] was 19%; on Transthyretin [3], 4%; in assay [4] it was 36%; in assay [6] it was 12%.

For the compound `OB(O)c1cccc(/C=C/c2ccc(B(O)O)cc2Cl)c1`, the Activity at Transthyretin [2] turned out to be 26%; on Transthyretin [3], 10%; in assay [4], 54%; in assay [6], 16%.

For the compound `Oc1ccc(/C=C/c2cc(O)cc(O)c2)cc1` [RESVERATROL], the equilibrium dissociation constant (Kd) at Transthyretin [1] was 470 nM. Besides, the Activity at Transthyretin [2] is 28%; at Transthyretin [3], 9%.

Turning to `O=C(O)c1cccc(/C=C/c2ccc(O)cc2Cl)c1`, at Transthyretin [1], the equilibrium dissociation constant (Kd) amounted to 470 nM. The Activity on Transthyretin [2] came to 21%; on Transthyretin [3], 3%; in assay [4], 41%; in assay [6] it was 9%.

With `OB(O)c1ccc(/C=C/c2cc(O)cc(O)c2)cc1`, the Kd on Transthyretin [1] was 470 nM. For the same compound, the Activity on Transthyretin [2] came to 21%; on Transthyretin [3], 9%; in assay [4], 48%; in assay [6], 23%.

Regarding `O=C(O)c1cccc(/C=C/c2ccc(O)cc2)c1`, on Transthyretin [1], the Kd came to 1800 nM. Further, the Activity at Transthyretin [2] stood at 75%; at Transthyretin [3], 77%; in assay [4], 112%; in assay [6] it was 120%.

As to `Oc1cc(O)cc(/C=C/c2ccc(O)cc2Cl)c1`, the Kd on Transthyretin [1] is 730 nM. Moreover, the Activity amounted to 22% on Transthyretin [2], 7% at Transthyretin [3], 44% in assay [4] and 14% in assay [6].

On to `O=C(O)c1cccc(/C=C/c2ccc(B(O)O)cc2)c1`, for which, on Transthyretin [1], the equilibrium dissociation constant (Kd) was 990 nM. For the same compound, the Activity at Transthyretin [2] was found to be 21%; at Transthyretin [3], 11%; in assay [4], 48%; in assay [6] it was 28%.

Turning to `O=C(O)c1ccc2nc(-c3cc(Cl)cc(Cl)c3)oc2c1`, the Activity at Transthyretin [2] worked out at 22%; at Transthyretin [3], 0%; in assay [4], 5%; in assay [6], 8%.

Regarding `Oc1ccc(/C=C/c2ccc(O)cc2Cl)c(Cl)c1`, at Transthyretin [1], the dissociation constant (Kd) was 820 nM. The Activity at Transthyretin [2] turned out to be 30%; on Transthyretin [3] it was 12%; in assay [4], 62%; in assay [6], 27%.
